Source: ChEMBL document CHEMBL1148787, “Novel substituted (pyridin-3-yl)phenyloxazolidinones: antibacterial agents with reduced activity against monoamine oxidase A and increased solubility” (J Med Chem, 2007)
Values after ≈ are worked out from the molar mass of the structure shown.

Legend:
[1] = biological target: T1, Amine oxidase [flavin-containing] A (Homo sapiens, UniProt P21397); assay: Inhibition of human liver MAOA expressed in yeast
T1 sequence (P21397 whole entry): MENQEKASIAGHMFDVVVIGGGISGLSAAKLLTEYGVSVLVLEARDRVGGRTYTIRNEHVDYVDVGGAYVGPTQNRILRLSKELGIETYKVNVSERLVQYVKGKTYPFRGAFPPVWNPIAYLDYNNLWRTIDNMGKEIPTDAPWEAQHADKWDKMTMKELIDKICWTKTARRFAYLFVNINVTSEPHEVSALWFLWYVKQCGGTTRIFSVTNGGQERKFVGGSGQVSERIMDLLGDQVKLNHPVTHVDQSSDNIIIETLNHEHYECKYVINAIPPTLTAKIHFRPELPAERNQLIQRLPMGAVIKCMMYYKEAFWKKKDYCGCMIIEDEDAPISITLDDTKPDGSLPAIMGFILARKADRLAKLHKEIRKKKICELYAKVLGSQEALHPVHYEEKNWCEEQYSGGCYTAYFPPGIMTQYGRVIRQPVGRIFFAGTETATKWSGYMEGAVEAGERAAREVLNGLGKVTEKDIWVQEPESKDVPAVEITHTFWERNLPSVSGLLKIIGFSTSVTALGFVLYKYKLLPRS

[2] = Half life in Wistar rat at 10 mg/kg, iv; type: ADME, organism-based; parameters: dose 10 mg/kg, route intravenous; details: in vivo
Outline: (§1)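 Groups of three Wistar Han rats; bolus injection via cannulated jugular vein at 2 or 10 mg/kg. Serial 200 µL whole-blood samples at time intervals; plasma levels by LC-MS/MS; parameters by noncompartmental analysis.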

[3] = AUC in Wistar rat at 10 mg/kg, iv; type: ADME, organism-based; parameters: dose 10 mg/kg, route intravenous; details: plasma; outline: as §1
[4] = Volume of distribution in Wistar rat at 10 mg/kg, iv; type: ADME, organism-based; parameters: dose 10 mg/kg, route intravenous; details: in vivo, read-out: Vdss; outline: as §1
Cytochrome P450 2C19 = Cytochrome P450 2C19 (Homo sapiens, UniProt P33261); assay: Inhibition of human recombinant CYP2C19; type: ADME
Outline: (§2)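 Recombinant human P450s, compound at 0.2-20 µM; fluorogenic substrates: 3-cyano-7-ethoxycoumarin (1A2), 7-methoxy-4-trifluoromethylcoumarin (2C9, 2C19), 7-methoxy-4-(aminomethyl)coumarin (2D6). Fluorescence detection; IC50 determined.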

[5] = Solubility by nephelometric analysis; type: physicochemical
Outline: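 Nephelometry after diluting compounds into the MAO-A assay mixture (100 mM potassium phosphate, pH 7.4).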

Homo sapiens = species: Homo sapiens; assay: Protein binding in human plasma; details: read-out: PPB (converted)
Cytochrome P450 2C9 = Cytochrome P450 2C9 (Homo sapiens, UniProt P11712); assay: Inhibition of human recombinant CYP2C9; type: ADME; outline: as §2
Cytochrome P450 2D6 = Cytochrome P450 2D6 (Homo sapiens, UniProt P10635); assay: Inhibition of human recombinant CYP2D6; type: ADME; outline: as §2
Haemophilus influenzae = assay: Antibacterial activity against Haemophilus influenzae ATCC 51907; type: functional
Outline: (§3)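 CLSI broth microdilution, 64 to 0.06 µg/mL, 2% DMSO final. Media: S. aureus, Mueller Hinton broth; H. influenzae, MHB plus 0.5% yeast extract, 15 µg/mL hematin, 1.5 µg/mL NAD; S. pneumoniae, MHB plus 0.65% lysed horse blood. 35 °C, aerobic (S. aureus) or 5% CO2.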

[6] = Clearance in Wistar rat at 10 mg/kg, iv; type: ADME, organism-based; parameters: dose 10 mg/kg, route intravenous; details: in vivo; outline: as §1
Cytochrome P450 3A4 = Cytochrome P450 3A4 (Homo sapiens, UniProt P08684); assay: Inhibition of human recombinant CYP3A4; type: ADME
[7] = Oral bioavailability in Wistar rat at 10 mg/kg, po; type: ADME, organism-based; details: in vivo
Outline: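 Wistar Han rats, groups of three; 10 mg/kg given by oral gavage, compared against iv dosing. Serial whole-blood sampling, plasma drug by LC-MS/MS, noncompartmental pharmacokinetic analysis.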

Streptococcus pneumoniae [8] = assay: Antibacterial activity against linezolid-resistant Streptococcus pneumoniae; type: functional
Outline: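 Broth microdilution per CLSI guidelines. Compounds were dissolved in 100% DMSO and diluted to 2% DMSO (v/v), 64 to 0.06 µg/mL, in 2.2% (w/v) Mueller Hinton broth with 0.65% (v/v) lysed horse blood. Plates were incubated at 35 °C in 5% CO2 and read at 620 nm.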

Streptococcus pneumoniae [9] = assay: Antibacterial activity against penicillin-susceptible Streptococcus pneumoniae AP671401; type: functional; outline: as §3
Staphylococcus aureus = assay: Antibacterial activity against methicillin-susceptible Staphylococcus aureus AP601055; type: functional; outline: as §3
Cytochrome P450 1A2 = biological target: T2, Cytochrome P450 1A2 (Homo sapiens, UniProt P05177); assay: Inhibition of human recombinant CYP1A2; type: ADME; outline: as §2
T2 sequence (P05177 whole entry): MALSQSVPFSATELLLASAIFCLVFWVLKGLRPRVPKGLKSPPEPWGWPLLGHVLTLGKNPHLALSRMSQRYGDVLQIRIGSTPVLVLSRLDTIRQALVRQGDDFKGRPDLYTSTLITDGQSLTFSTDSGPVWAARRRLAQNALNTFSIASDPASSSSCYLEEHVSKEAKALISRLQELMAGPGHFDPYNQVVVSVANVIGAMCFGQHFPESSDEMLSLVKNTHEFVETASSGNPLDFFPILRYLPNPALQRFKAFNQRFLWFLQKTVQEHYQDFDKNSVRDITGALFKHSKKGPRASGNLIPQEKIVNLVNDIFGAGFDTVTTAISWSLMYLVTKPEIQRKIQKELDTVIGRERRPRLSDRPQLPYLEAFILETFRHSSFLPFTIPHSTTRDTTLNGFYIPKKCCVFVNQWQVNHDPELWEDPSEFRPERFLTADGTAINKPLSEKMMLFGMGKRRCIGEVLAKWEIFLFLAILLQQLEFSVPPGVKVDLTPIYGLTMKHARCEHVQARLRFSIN

[10] = Clearance in Wistar rat at 2 mg/kg, iv; type: ADME, organism-based; parameters: dose 2 mg/kg, route intravenous; details: in vivo; outline: as §1
Rattus norvegicus = assay: AUC in Wistar rat at 2 mg/kg, iv; type: ADME, organism-based, Plasma; parameters: dose 2 mg/kg, route intravenous; details: in vivo; outline: as §1
[11] = Volume of distribution in Wistar rat at 2 mg/kg, iv; type: ADME, organism-based; parameters: dose 2 mg/kg, route intravenous; details: in vivo, read-out: Vdss; outline: as §1
[12] = Half life in Wistar rat at 2 mg/kg, iv; type: ADME, organism-based; parameters: dose 2 mg/kg, route intravenous; details: in vivo; outline: as §1
Streptococcus pneumoniae [13] = assay: Antibacterial activity against Streptococcus pneumoniae 548 infected mouse lung infection model assessed as reduction in bacterial count at 80 mg/kg/day, po relative to control; type: functional
Outline: (§4)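 Groups of 10 CD-1 mice infected intratracheally, 1 × 10^5 cfu/lung. Oral gavage of compound or vehicle started 18 h post-infection. Lungs removed 24 h after treatment start, homogenized, serially diluted onto Tryptic Soy agar with 5% sheep blood; log CFU reduction versus vehicle group.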

Mus musculus [14] = assay: AUC in Streptococcus pneumoniae 548 infected mouse lung infection model at 80 mg/kg/day, po; type: ADME, organism-based; parameters: route oral; details: in vivo
Outline: (§5)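 CD-1 mice; oral gavage at 40 or 80 mg/kg. Groups of three sacrificed at timed intervals, whole blood taken by cardiac puncture; plasma treated with methanol containing internal standard and quantified by LC-MS/MS against standard curve.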

Mus musculus [15] = assay: AUC in Streptococcus pneumoniae 548 infected mouse lung infection model at 40 mg/kg/day, po; type: ADME, organism-based; parameters: route oral; details: in vivo; outline: as §5
Streptococcus pneumoniae [16] = assay: Antibacterial activity against Streptococcus pneumoniae 548 infected mouse lung infection model assessed as reduction in bacterial count at 40 mg/kg/day, po relative to control; type: functional; outline: as §4

Sequence of Cytochrome P450 2C9 (P11712 whole entry): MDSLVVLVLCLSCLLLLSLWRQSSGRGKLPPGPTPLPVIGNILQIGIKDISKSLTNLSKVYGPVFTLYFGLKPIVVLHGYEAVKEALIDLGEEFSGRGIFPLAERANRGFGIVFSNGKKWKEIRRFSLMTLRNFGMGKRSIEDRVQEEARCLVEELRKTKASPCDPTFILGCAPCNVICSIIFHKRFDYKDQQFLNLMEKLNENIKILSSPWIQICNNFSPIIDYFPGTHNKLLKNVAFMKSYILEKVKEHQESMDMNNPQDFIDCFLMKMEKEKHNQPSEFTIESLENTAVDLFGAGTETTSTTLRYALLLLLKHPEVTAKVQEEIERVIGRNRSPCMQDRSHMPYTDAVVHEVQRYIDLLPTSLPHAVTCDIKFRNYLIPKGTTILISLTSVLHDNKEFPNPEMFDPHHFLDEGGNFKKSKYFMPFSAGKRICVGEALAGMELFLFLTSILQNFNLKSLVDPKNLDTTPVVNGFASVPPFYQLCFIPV
Sequence of Cytochrome P450 2C19 (P33261 whole entry): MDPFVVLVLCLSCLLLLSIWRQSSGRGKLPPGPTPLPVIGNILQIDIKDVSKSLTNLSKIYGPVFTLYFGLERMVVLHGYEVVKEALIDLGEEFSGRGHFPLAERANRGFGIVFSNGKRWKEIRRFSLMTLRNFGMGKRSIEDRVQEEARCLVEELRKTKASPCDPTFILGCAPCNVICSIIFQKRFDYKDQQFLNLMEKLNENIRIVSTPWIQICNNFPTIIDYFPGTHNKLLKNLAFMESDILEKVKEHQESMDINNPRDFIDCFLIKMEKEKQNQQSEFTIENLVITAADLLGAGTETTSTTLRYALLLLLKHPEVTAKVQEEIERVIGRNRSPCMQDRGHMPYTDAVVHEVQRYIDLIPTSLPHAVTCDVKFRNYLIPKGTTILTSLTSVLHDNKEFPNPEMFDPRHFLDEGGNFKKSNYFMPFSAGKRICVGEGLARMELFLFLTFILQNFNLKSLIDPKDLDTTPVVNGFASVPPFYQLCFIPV
Sequence of Cytochrome P450 3A4 (P08684 whole entry): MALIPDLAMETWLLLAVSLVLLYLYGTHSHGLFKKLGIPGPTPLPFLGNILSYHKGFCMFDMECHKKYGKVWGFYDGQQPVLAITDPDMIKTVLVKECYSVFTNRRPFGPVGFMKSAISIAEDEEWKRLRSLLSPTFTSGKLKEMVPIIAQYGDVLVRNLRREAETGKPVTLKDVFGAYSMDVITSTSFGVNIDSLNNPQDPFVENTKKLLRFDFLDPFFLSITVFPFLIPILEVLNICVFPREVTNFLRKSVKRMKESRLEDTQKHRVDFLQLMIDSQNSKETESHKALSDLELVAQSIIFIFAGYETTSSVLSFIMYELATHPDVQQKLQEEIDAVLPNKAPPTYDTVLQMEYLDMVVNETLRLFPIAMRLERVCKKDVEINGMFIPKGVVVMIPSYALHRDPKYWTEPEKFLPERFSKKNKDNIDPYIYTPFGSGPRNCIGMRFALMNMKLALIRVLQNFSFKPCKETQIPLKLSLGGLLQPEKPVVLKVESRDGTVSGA
Sequence of Cytochrome P450 2D6 (P10635 whole entry): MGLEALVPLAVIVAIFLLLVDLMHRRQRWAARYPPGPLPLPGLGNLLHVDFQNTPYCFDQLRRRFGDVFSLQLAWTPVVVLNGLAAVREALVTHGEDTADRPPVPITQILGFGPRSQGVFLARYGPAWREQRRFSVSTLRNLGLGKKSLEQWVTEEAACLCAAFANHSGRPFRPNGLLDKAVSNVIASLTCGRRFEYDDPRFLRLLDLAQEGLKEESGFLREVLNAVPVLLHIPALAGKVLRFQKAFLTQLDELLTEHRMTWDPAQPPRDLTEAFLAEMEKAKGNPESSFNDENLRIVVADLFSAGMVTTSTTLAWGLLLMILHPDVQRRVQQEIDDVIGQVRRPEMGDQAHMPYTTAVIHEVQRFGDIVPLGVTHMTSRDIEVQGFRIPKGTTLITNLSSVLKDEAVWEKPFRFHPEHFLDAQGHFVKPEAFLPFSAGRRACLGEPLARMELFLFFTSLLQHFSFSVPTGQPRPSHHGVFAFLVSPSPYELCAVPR

Structure (SMILES)	Ki [1] [µM]	IC50 (Cytochrome P450 2C19) [µM]	solubility kinetic [5] [µM]	fraction unbound (Homo sapiens)	IC50 (Cytochrome P450 2C9) [µM]	IC50 (Cytochrome P450 2D6) [µM]	MIC (Haemophilus influenzae) [µg/mL]	IC50 (Cytochrome P450 3A4) [µM]	bioavailability [7] [%]	MIC (Streptococcus pneumoniae [8]) [µg/mL]	MIC (Streptococcus pneumoniae [9]) [µg/mL]	MIC (Staphylococcus aureus) [µg/mL]	IC50 (Cytochrome P450 1A2) [µM]	clearance [10] [mL/min/kg]	AUC (Rattus norvegicus) [ug/hr.ml]	Vd [11] [L/kg]	half-life [12] [min]	Log10 cfu (Streptococcus pneumoniae [13])	AUC (Mus musculus [14]) [ng·h/mL]	AUC (Mus musculus [15]) [ng·h/mL]	further results
Cc1nccn1CC(=O)c1ccc(-c2ccc(N3C[C@H](Cn4ccnn4)OC3=O)cc2F)cn1	> 89	> 20	200 (≈ 92.3 µg/mL)	0.25	> 20	> 20	2 (≈ 4.33 µM)	> 20	100	0.5 (≈ 1.08 µM)	0.13 (≈ 0.282 µM)	0.5 (≈ 1.08 µM)	> 20	–	–	–	–	–	–	–	half-life [2]: 24 min; AUC [3]: 1200 ng·h/mL; Vd [4]: 0.3 L/kg; clearance [6]: 62 mL/min/kg
CCc1nccn1CC(=O)c1ccc(-c2ccc(N3C[C@H](Cn4ccnn4)OC3=O)cc2F)cn1	> 44	–	100 (≈ 47.5 µg/mL)	–	–	–	4 (≈ 8.41 µM)	–	–	0.5 (≈ 1.05 µM)	< 0.06	0.5 (≈ 1.05 µM)	–	23	1.6	0.9	36	–	–	–	–
CC(=O)NC[C@H]1CN(c2ccc(N3CCOCC3)c(F)c2)C(=O)O1 [LINEZOLID]	–	–	–	–	–	–	–	–	–	–	–	–	–	–	–	–	–	3.89	105000	45700	–
Cc1cnc(C)n1CC(=O)c1ccc(-c2ccc(N3C[C@H](Cn4ccnn4)OC3=O)cc2F)cn1	19	> 20	50 (≈ 23.8 µg/mL)	0.1	> 20	> 20	4 (≈ 8.41 µM)	10.7	73	0.5 (≈ 1.05 µM)	< 0.06	0.25 (≈ 0.526 µM)	> 20	10	3.3	1.4	108	2.57	31000	17400	Log10 cfu (Streptococcus pneumoniae [16]): 1.94
Cc1cn(CC(=O)c2ccc(-c3ccc(N4C[C@H](Cn5ccnn5)OC4=O)cc3F)cn2)c(C)n1	> 11	–	25 (≈ 11.9 µg/mL)	0.12	–	–	2 (≈ 4.21 µM)	–	14	0.25 (≈ 0.526 µM)	< 0.06	0.25 (≈ 0.526 µM)	–	13	2.6	0.9	60	–	–	–	–
